Measured values published in paper PMC2842018 (European journal of nuclear medicine and molecular imaging, 2008).

Key:
glioblastoma = glioblastoma patients, radiotherapy plus temozolomide; ref [1]; cited from earlier work
α3 integrin = conditions: ovarian cancer, ref [7]; cited from earlier work
[1] = tested on: U-87MG cells (α3 integrin); experiment: Fluorescence microscopy of U-87MG cells stained with biotinylated LXY1; assay type: cell-based, human
Method in brief: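 U-87MG cells at 80–90% confluence were dissociated with 0.05% trypsin-EDTA. Each sample (3×10⁵ cells) was incubated with biotinylated peptide in PBS with 10% FBS and 1 mM MnCl2 for 30 min on ice, washed three times, given streptavidin-Alexa488 for 30 min and washed once. Cells were cytospun onto slides (2000 rpm, 2 min), mounted with DAPI medium and viewed by fluorescence microscopy. For blocking, unlabeled peptide or anti-α3 integrin antibody (clone P1B5) was co-incubated.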

Cn1nnc2c(C(N)=O)ncn2c1=O [temozolomide]
median survival (glioblastoma): 14.6 months

cDGXGXXc
binding preference and specificity (α3 integrin): bind preferentially to ovarian cancer with high specificity against α3 integrin

cdGLGBNc (disulfide) [LXY1]
blocking of cell staining by biotinylated LXY1 ([1]; excess unlabeled LXY1 or anti-α3 antibody (clone P1B5) as blocker, streptavidin-Alexa488): almost completely abolished

cdGLGBNc-linker-linker-Biotin (disulfide) [LXY1-biotin]
staining of U-87MG cells ([1]; biotinylated LXY1 30 min, streptavidin-Alexa488 30 min, DAPI counterstain): Strong staining
